In ChEMBL document CHEMBL1153726, “Synthesis and anticancer activity of sclerophytin-inspired hydroisobenzofurans” (Bioorg Med Chem Lett, 2009):

Assays:
Assay type in all cases: functional
[1] = system: A498; assay: Growth inhibition of human A498 cells at 1 nM after 96 hrs by MTT assay; design: scale not given: the % may be the effect or the level left
[2] = system: UACC-257; assay: Growth inhibition of human UACC257 cells at 1 nM after 96 hrs by MTT assay; design: scale not given: the % may be the effect or the level left
[3] = system: SW-620; assay: Growth inhibition of human SW620 cells at 1 nM after 96 hrs by MTT assay; design: scale not given: the % may be the effect or the level left
[4] = system: HCT-116; assay: Growth inhibition of human HCT116 cells at 1 nM after 96 hrs by MTT assay; design: scale not given: the % may be the effect or the level left
[5] = system: MOLT-4; assay: Growth inhibition of human MOLT4 cells at 1 nM after 96 hrs by MTT assay; design: scale not given: the % may be the effect or the level left
[6] = system: K562; assay: Growth inhibition of human K562 cells at 1 nM after 96 hrs by MTT assay; design: scale not given: the % may be the effect or the level left
[7] = system: T47D; assay: Growth inhibition of human T47D cells at 10 uM after 96 hrs by MTT assay; design: scale not given: the % may be the effect or the level left
[8] = Growth inhibition of human Hs 578T cells at 10 uM after 96 hrs by MTT assay; design: scale not given: the % may be the effect or the level left
[9] = system: MDA-MB-231; assay: Growth inhibition of human MDA-MB-231 cells at 10 uM after 96 hrs by MTT assay; design: scale not given: the % may be the effect or the level left
[10] = system: A498; assay: Growth inhibition of human A498 cells at 10 uM after 96 hrs by MTT assay; design: scale not given: the % may be the effect or the level left
[11] = system: SF-295; assay: Growth inhibition of human SF295 cells at 10 uM after 96 hrs by MTT assay; design: scale not given: the % may be the effect or the level left
[12] = system: MOLT-4; assay: Growth inhibition of human MOLT4 cells at 10 uM after 96 hrs by MTT assay; design: scale not given: the % may be the effect or the level left
[13] = system: EKVX; assay: Growth inhibition of human EKVX cells at 10 nM after 96 hrs by MTT assay; design: scale not given: the % may be the effect or the level left
[14] = system: TK-10; assay: Growth inhibition of human TK10 cells at 1 nM after 96 hrs by MTT assay; design: scale not given: the % may be the effect or the level left
[15] = system: SW-620; assay: Growth inhibition of human SW620 cells after 96 hrs by MTT assay; details: SW-620, 96 h
Procedure, shortened: (§1)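 Tested in the NCI 60-cell-line panel in five-dose format; GI50 and LC50 values reported for each cell line.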

[16] = system: SF-268; assay: Growth inhibition of human SF268 cells after 96 hrs by MTT assay; details: SF-268, 96 h; procedure, shortened: as §1
[17] = system: SK-MEL-5; assay: Growth inhibition of human SK-MEL-5 cells after 96 hrs by MTT assay; details: SK-MEL-5, 96 h; procedure, shortened: as §1
[18] = system: OVCAR-8; assay: Growth inhibition of human OVCAR8 cells after 96 hrs by MTT assay; details: OVCAR-8, 96 h; procedure, shortened: as §1
[19] = system: ACHN; assay: Growth inhibition of human ACHN cells after 96 hrs by MTT assay
[20] = system: MDA-MB-468; assay: Growth inhibition of human MDA-MB-468 cells after 96 hrs by MTT assay; details: MDA-MB-468, 96 h
Procedure, shortened: (§2)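 Run in the NCI 60 human tumour cell line panel as a five-dose assay. GI50 and LC50 were reported for each cell line.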

[21] = system: CAKI-1; assay: Growth inhibition of human Caki1 cells at 10 uM after 96 hrs by MTT assay; design: scale not given: the % may be the effect or the level left
[22] = system: MOLT-4; assay: Growth inhibition of human MOLT4 cells at 10 nM after 96 hrs by MTT assay; design: scale not given: the % may be the effect or the level left
[23] = system: HCT-116; assay: Growth inhibition of human HCT116 cells after 96 hrs by MTT assay; details: HCT-116, 96 h; procedure, shortened: as §2
[24] = system: COLO 205; assay: Growth inhibition of human COLO205 cells after 96 hrs by MTT assay; details: COLO 205, 96 h
[25] = Growth inhibition of human […] cells after 96 hrs by MTT assay; procedure, shortened: as §1
[26] = system: TK-10; assay: Growth inhibition of human TK10 cells at 1 uM after 96 hrs by MTT assay; design: scale not given: the % may be the effect or the level left
[27] = system: OVCAR-4; assay: Growth inhibition of human OVCAR4 cells at 1 uM after 96 hrs by MTT assay; design: scale not given: the % may be the effect or the level left
[28] = system: SK-OV-3; assay: Growth inhibition of human SKOV3 cells at 100 nM after 96 hrs by MTT assay; design: scale not given: the % may be the effect or the level left
[29] = system: OVCAR-8; assay: Growth inhibition of human OVCAR8 cells at 100 nM after 96 hrs by MTT assay; design: scale not given: the % may be the effect or the level left
[30] = system: HCT-116; assay: Growth inhibition of human HCT116 cells at 100 nM after 96 hrs by MTT assay; design: scale not given: the % may be the effect or the level left
[31] = system: NCI-H522; assay: Growth inhibition of human NCI-H522 cells at 100 nM after 96 hrs by MTT assay; design: scale not given: the % may be the effect or the level left
[32] = system: HOP-92; assay: Growth inhibition of human HOP92 cells at 100 nM after 96 hrs by MTT assay; design: scale not given: the % may be the effect or the level left
[33] = system: K562; assay: Growth inhibition of human K562 cells at 100 nM after 96 hrs by MTT assay; design: scale not given: the % may be the effect or the level left
[34] = system: RXF 393; assay: Growth inhibition of human RXF393 cells at 10 nM after 96 hrs by MTT assay; design: scale not given: the % may be the effect or the level left
[35] = system: NCI/ADR-RES; assay: Growth inhibition of human NCI/ADR-RES cells at 10 nM after 96 hrs by MTT assay; design: scale not given: the % may be the effect or the level left
[36] = system: UACC-62; assay: Growth inhibition of human UACC62 cells at 1 uM after 96 hrs by MTT assay; design: scale not given: the % may be the effect or the level left
[37] = system: SNB-75; assay: Growth inhibition of human SNB75 cells at 1 uM after 96 hrs by MTT assay; design: scale not given: the % may be the effect or the level left
[38] = system: NCI-H522; assay: Growth inhibition of human NCI-H522 cells at 1 uM after 96 hrs by MTT assay; design: scale not given: the % may be the effect or the level left
[39] = read-out: LC50 (the source's name)
[40] = read-out: Log10GI50 (converted)
[41] = read-out: Log10LC50 (converted)

C=C(C)[C@H]1CC=C(C)C2=CO[C@@H](c3ccccc3F)[C@@H]21
Activity [1]: 82% | Activity [2]: 91% | Activity [3]: 96% | Activity [4]: 102% | Activity [5]: 106% | Activity [6]: 101% | Activity [7]: 56.11% | Activity [8]: 95.86% | Activity [9]: 101.47% | Activity [10]: 104.48% | Activity [11]: 85.19% | Activity [12]: 74.3% | Activity [13]: 93% | Activity [14]: 84% | GI50 ([15]; read-out: GI50): 4.49 µM | CC50 [15, 39]: 43.4 µM | GI50 [15, 40]: 4.47 µM | CC50 [15, 41]: 43.7 µM | TGI ([15]; read-out: Log10TGI (converted)): 15.8 µM | TGI ([15]; read-out: TGI): 15.9 µM | GI50 ([16]; read-out: GI50): 6.95 µM | CC50 [16, 39]: 62.9 µM | GI50 [16, 40]: 6.92 µM | CC50 [16, 41]: 63.1 µM | TGI ([16]; read-out: Log10TGI (converted)): 23.4 µM | TGI ([16]; read-out: TGI): 23.4 µM | GI50 ([17]; read-out: GI50): 2.48 µM | CC50 [17, 39]: 38.6 µM | GI50 [17, 40]: 2.51 µM | CC50 [17, 41]: 38.9 µM | TGI ([17]; read-out: Log10TGI (converted)): 14.8 µM | TGI ([17]; read-out: TGI): 14.9 µM | GI50 ([18]; read-out: GI50): 11.9 µM | CC50 [18, 39]: 79 µM | GI50 [18, 40]: 11.7 µM | CC50 [18, 41]: 79.4 µM | TGI ([18]; read-out: Log10TGI (converted)): 30.9 µM | TGI ([18]; read-out: TGI): 30.6 µM | GI50 ([19]; read-out: GI50): 6.39 µM | CC50 [19, 39]: 43.8 µM | GI50 [19, 40]: 6.46 µM | CC50 [19, 41]: 43.7 µM | TGI ([19]; read-out: Log10TGI (converted)): 19.1 µM | TGI ([19]; read-out: TGI): 19 µM | GI50 ([20]; read-out: GI50): 1.43 µM | CC50 [20, 39]: 66.1 µM | GI50 [20, 40]: 1.45 µM | CC50 [20, 41]: 66.1 µM | TGI ([20]; read-out: Log10TGI (converted)): 14.1 µM | TGI ([20]; read-out: TGI): 14.1 µM | Activity [21]: -25% | Activity [22]: 100% | GI50 ([23]; read-out: GI50): 3 µM | CC50 [23, 39]: 36.9 µM | GI50 [23, 40]: 3.02 µM | CC50 [23, 41]: 37.2 µM | TGI ([23]; read-out: Log10TGI (converted)): 13.5 µM | TGI ([23]; read-out: TGI): 13.6 µM | GI50 ([24]; read-out: GI50): 9.77 µM | CC50 [24, 39]: 46.3 µM | GI50 [24, 40]: 9.77 µM | CC50 [24, 41]: 46.8 µM | TGI ([24]; read-out: Log10TGI (converted)): 21.4 µM | TGI ([24]; read-out: TGI): 21.5 µM | GI50 ([25]; read-out: GI50): 0.148 µM | CC50 [25, 39]: 9.36 µM | GI50 [25, 40]: 0.148 µM | CC50 [25, 41]: 9.33 µM | TGI ([25]; read-out: Log10TGI (converted)): 2 µM | TGI ([25]; read-out: TGI): 2.01 µM | Activity [26]: 48% | Activity [27]: 33% | Activity [28]: 98% | Activity [29]: 93% | Activity [30]: 82% | Activity [31]: 71% | Activity [32]: 43% | Activity [33]: 68% | Activity [34]: 85% | Activity [35]: 97% | Activity [36]: 29% | Activity [37]: 35% | Activity [38]: 29%
